Laboratory results as given in ChEMBL document CHEMBL1649165, “Activity profile in vitro of micafungin against Spanish clinical isolates of common and emerging species of yeasts and molds” (2009).
≈ marks a conversion by molar mass, not a printed value.

What was measured:
Type in all cases: functional
[1] = test system: Cladophialophora bantiana; test: Antimicrobial activity against Cladophialophora bantiana by broth microdilution method
Procedure, shortened: (§1)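 Clinical mould isolates, tested by broth microdilution using the AFST-EUCAST reference method for filamentous fungi. For echinocandins, the endpoint was the minimum effective concentration: the lowest drug concentration giving aberrant hyphal growth, read with an inverted microscope.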

Trichosporon domesticum = test: Antimicrobial activity against Trichosporon mycotoxinivorans by broth microdilution method; conditions: Apiotrichum domesticum
Procedure, shortened: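 Spanish human clinical isolates were tested as nonfermentative yeasts by broth microdilution. The method strictly followed the EUCAST recommendations, with a minor modification to improve growth, and the read-out was the MIC.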

[2] = test system: Scopulariopsis brevicaulis; test: Antimicrobial activity against Scopulariopsis brevicaulis by broth microdilution method
Procedure, shortened: (§2)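 Filamentous fungus clinical isolates tested by the AFST-EUCAST reference broth microdilution method for moulds. For echinocandins, the endpoint was the minimum effective concentration: the lowest drug concentration giving aberrant hyphal growth, read with an inverted microscope.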

Scedosporium apiospermum = test: Antimicrobial activity against Scedosporium apiospermum by broth microdilution method; procedure, shortened: as §2
Ustilago = test: Antimicrobial activity against Ustilago spp by broth microdilution method
Saksenaea vasiformis = test: Antimicrobial activity against Saksenaea vasiformis by broth microdilution method; procedure, shortened: as §2
Naganishia albida = test: Antimicrobial activity against Cryptococcus albidus by broth microdilution method
Procedure, shortened: (§3)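 Clinical isolates of nonfermentative yeasts, tested by broth microdilution following EUCAST recommendations. The only change from that method was a minor modification to improve growth.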

Aspergillus = test: Antimicrobial activity against Aspergillus spp. by broth microdilution method; procedure, shortened: as §1
Rhizomucor = test: Antimicrobial activity against Rhizomucor spp.by broth microdilution method; procedure, shortened: as §2
Trichosporon asahii = test: Antimicrobial activity against Trichosporon asahii by broth microdilution method
Procedure, shortened: (§4)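 Nonfermentative yeast clinical isolates (Rhodotorula, Trichosporon) tested by broth microdilution. The EUCAST yeast recommendations were followed strictly, with one minor modification to improve growth. MIC was read as the endpoint.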

Debaryomyces hansenii = test: Antimicrobial activity against Candida famata by broth microdilution method
Procedure, shortened: (§5)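 Clinical isolates from human patients, tested by broth microdilution using the AFST-EUCAST reference procedure for fermentative yeasts. The MIC was read per that reference method.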

Trichosporon jirovecii = test: Antimicrobial activity against Trichosporon jirovecii by broth microdilution method; conditions: Cutaneotrichosporon jirovecii; procedure, shortened: as §4
Coprinellus domesticus = test: Antimicrobial activity against Hormographiella verticillata by broth microdilution method; procedure, shortened: as §2
Acremonium sp. = test: Antimicrobial activity against Acremonium sp.by broth microdilution method; procedure, shortened: as §1
Cladosporium = test: Antimicrobial activity against Cladosporium spp. by broth microdilution method; procedure, shortened: as §1
Trichosporon inkin = test: Antimicrobial activity against Trichosporon inkin by broth microdilution method; procedure, shortened: as §4
Lichtheimia corymbifera = test: Antimicrobial activity against Mycocladus corymbiferus by broth microdilution method; procedure, shortened: as §2
Lecythophora hoffmannii = test: Antimicrobial activity against Lecythophora hoffmannii by broth microdilution method; conditions: Coniochaeta hoffmannii; procedure, shortened: as §2
Phialemonium curvatum = test: Antimicrobial activity against Phialemonium curvatum by broth microdilution method; conditions: Thyridium curvatum; procedure, shortened: as §2
[3] = Antimicrobial activity against Hormographiella aspergillata by broth microdilution method; conditions: Coprinopsis cinerea; procedure, shortened: as §2
Paecilomyces lilacinus = test: Antimicrobial activity against Paecilomyces lilacinus by broth microdilution method; conditions: Purpureocillium lilacinum; procedure, shortened: as §2
Exophiala jeanselmei = test: Antimicrobial activity against Exophiala jeanselmei by broth microdilution method
Pichia kudriavzevii = test: Antimicrobial activity against Candida krusei by broth microdilution method; procedure, shortened: as §5
Saccharomyces cerevisiae = test: Antimicrobial activity against Saccharomyces cerevisiae by broth microdilution method
Candida orthopsilosis = test: Antimicrobial activity against Candida orthopsilosis by broth microdilution method; conditions: Lodderomyces orthopsilosis; procedure, shortened: as §5
[Candida] zeylanoides = Antimicrobial activity against Candida zeylanoides by broth microdilution method; conditions: Dujonia zeylanoides; procedure, shortened: as §5
Trichosporon = test: Antimicrobial activity against Trichosporon spp. by broth microdilution method; procedure, shortened: as §4
Beauveria bassiana = test: Antimicrobial activity against Beauveria bassiana by broth microdilution method; procedure, shortened: as §1
Candida metapsilosis = test: Antimicrobial activity against Candida metapsilosis by broth microdilution method; conditions: Lodderomyces metapsilosis; procedure, shortened: as §5
[4] = test system: Cunninghamella bertholletiae; test: Antimicrobial activity against Cunninghamella bertholletiae by broth microdilution method; procedure, shortened: as §1
Candida tropicalis = test: Antimicrobial activity against Candida tropicalis by broth microdilution method; procedure, shortened: as §5
Fennellia nivea = test: Antimicrobial activity against Aspergillus niveus by broth microdilution method; procedure, shortened: as §1
[5] = test system: Cryptococcus deneoformans; test: Antimicrobial activity against Cryptococcus neoformans var. neoformans by broth microdilution method; procedure, shortened: as §3
Aspergillus versicolor = test: Antimicrobial activity against Aspergillus versicolor by broth microdilution method; procedure, shortened: as §1
Exophiala dermatitidis = test: Antimicrobial activity against Exophiala dermatitidis by broth microdilution method
Fusarium solani = test: Antimicrobial activity against Fusarium solani by broth microdilution method; procedure, shortened: as §2
Neurospora sitophila = test: Antimicrobial activity against Chrysonilia sitophila by broth microdilution method; procedure, shortened: as §1
Pichia norvegensis = test: Antimicrobial activity against Candida norvegensis by broth microdilution method; procedure, shortened: as §5
Aspergillus ustus = test: Antimicrobial activity against Aspergillus ustus by broth microdilution method; procedure, shortened: as §1
Clavispora lusitaniae = test: Antimicrobial activity against Candida lusitaniae by broth microdilution method; procedure, shortened: as §5
Mucor = test: Antimicrobial activity against Mucor spp.by broth microdilution method; procedure, shortened: as §2
[6] = test system: Kazachstania pintolopesii; test: Antimicrobial activity against Candida pintolopesii by broth microdilution method; conditions: Arxiozyma pintolopesii; procedure, shortened: as §5
Candida albicans = test: Antimicrobial activity against Candida albicans by broth microdilution method; procedure, shortened: as §5
Scytalidium hyalinum = test: Antimicrobial activity against Scytalidium hyalinum by broth microdilution method; conditions: Neoscytalidium hyalinum; procedure, shortened: as §2

CC[C@H](C)C[C@H](C)CCCCCCCCC(=O)N[C@H]1C[C@@H](O)[C@@H](NCCN)NC(=O)[C@@H]2[C@@H](O)CCN2C(=O)[C@H]([C@H](O)CCN)NC(=O)[C@H]([C@H](O)[C@@H](O)c2ccc(O)cc2)NC(=O)[C@@H]2C[C@@H](O)CN2C(=O)[C@H]([C@@H](C)O)NC1=O [CASPOFUNGIN]
MIC50 [1]: 0.25 µg/mL (≈ 0.229 µM)
MIC90 [1]: 1 µg/mL (≈ 0.915 µM)
MIC50 (Trichosporon domesticum): > 16 µg/mL
MIC90 (Trichosporon domesticum): > 16 µg/mL
MIC50 [2]: > 16 µg/mL
MIC90 [2]: > 16 µg/mL
MIC50 (Scedosporium apiospermum): 2 µg/mL (≈ 1.83 µM)
MIC90 (Scedosporium apiospermum): > 16 µg/mL
MIC50 (Ustilago): > 16 µg/mL
MIC90 (Ustilago): > 16 µg/mL
MIC50 (Saksenaea vasiformis): > 16 µg/mL
MIC90 (Saksenaea vasiformis): > 16 µg/mL
MIC50 (Naganishia albida): > 16 µg/mL
MIC90 (Naganishia albida): > 16 µg/mL
MIC50 (Aspergillus): 0.12 µg/mL (≈ 0.11 µM)
MIC90 (Aspergillus): 0.5 µg/mL (≈ 0.457 µM)
MIC50 (Rhizomucor): > 16 µg/mL
MIC90 (Rhizomucor): > 16 µg/mL
MIC50 (Trichosporon asahii): > 16 µg/mL
MIC90 (Trichosporon asahii): > 16 µg/mL
MIC50 (Debaryomyces hansenii): 0.06 µg/mL (≈ 0.0549 µM)
MIC90 (Debaryomyces hansenii): 0.5 µg/mL (≈ 0.457 µM)
MIC50 (Trichosporon jirovecii): > 16 µg/mL
MIC90 (Trichosporon jirovecii): > 16 µg/mL
MIC50 (Coprinellus domesticus): > 16 µg/mL
MIC90 (Coprinellus domesticus): > 16 µg/mL
MIC50 (Acremonium sp.): 0.5 µg/mL (≈ 0.457 µM)
MIC90 (Acremonium sp.): 1 µg/mL (≈ 0.915 µM)
MIC50 (Cladosporium): 0.25 µg/mL (≈ 0.229 µM)
MIC90 (Cladosporium): 1 µg/mL (≈ 0.915 µM)
MIC50 (Trichosporon inkin): > 16 µg/mL
MIC90 (Trichosporon inkin): > 16 µg/mL
MIC50 (Lichtheimia corymbifera): > 16 µg/mL
MIC90 (Lichtheimia corymbifera): > 16 µg/mL
MIC50 (Lecythophora hoffmannii): 0.25 µg/mL (≈ 0.229 µM)
MIC90 (Lecythophora hoffmannii): 1 µg/mL (≈ 0.915 µM)
MIC50 (Phialemonium curvatum): > 16 µg/mL
MIC90 (Phialemonium curvatum): > 16 µg/mL
MIC50 [3]: > 16 µg/mL
MIC90 [3]: > 16 µg/mL
MIC50 (Paecilomyces lilacinus): > 16 µg/mL
MIC90 (Paecilomyces lilacinus): > 16 µg/mL
MIC50 (Exophiala jeanselmei): 0.25 µg/mL (≈ 0.229 µM)
MIC90 (Exophiala jeanselmei): 1 µg/mL (≈ 0.915 µM)
MIC50 (Pichia kudriavzevii): 0.25 µg/mL (≈ 0.229 µM)
MIC90 (Pichia kudriavzevii): 0.5 µg/mL (≈ 0.457 µM)
MIC50 (Saccharomyces cerevisiae): 0.5 µg/mL (≈ 0.457 µM)
MIC90 (Saccharomyces cerevisiae): 1 µg/mL (≈ 0.915 µM)
MIC50 (Candida orthopsilosis): 0.06 µg/mL (≈ 0.0549 µM)
MIC90 (Candida orthopsilosis): 0.5 µg/mL (≈ 0.457 µM)
MIC50 ([Candida] zeylanoides): 0.06 µg/mL (≈ 0.0549 µM)
MIC90 ([Candida] zeylanoides): 0.5 µg/mL (≈ 0.457 µM)
MIC50 (Trichosporon): > 16 µg/mL
MIC90 (Trichosporon): > 16 µg/mL
MIC50 (Beauveria bassiana): > 16 µg/mL
MIC90 (Beauveria bassiana): > 16 µg/mL
MIC50 (Candida metapsilosis): 0.06 µg/mL (≈ 0.0549 µM)
MIC90 (Candida metapsilosis): 0.5 µg/mL (≈ 0.457 µM)
MIC50 [4]: > 16 µg/mL
MIC90 [4]: > 16 µg/mL
MIC50 (Candida tropicalis): 0.12 µg/mL (≈ 0.11 µM)
MIC90 (Candida tropicalis): 0.25 µg/mL (≈ 0.229 µM)
MIC50 (Fennellia nivea): 0.12 µg/mL (≈ 0.11 µM)
MIC90 (Fennellia nivea): 0.5 µg/mL (≈ 0.457 µM)
MIC50 [5]: > 16 µg/mL
MIC90 [5]: > 16 µg/mL
MIC50 (Aspergillus versicolor): 0.25 µg/mL (≈ 0.229 µM)
MIC90 (Aspergillus versicolor): 2 µg/mL (≈ 1.83 µM)
MIC50 (Exophiala dermatitidis): 0.25 µg/mL (≈ 0.229 µM)
MIC90 (Exophiala dermatitidis): 1 µg/mL (≈ 0.915 µM)
MIC50 (Fusarium solani): > 16 µg/mL
MIC90 (Fusarium solani): > 16 µg/mL
MIC50 (Neurospora sitophila): > 16 µg/mL
MIC90 (Neurospora sitophila): > 16 µg/mL
MIC50 (Pichia norvegensis): 0.06 µg/mL (≈ 0.0549 µM)
MIC90 (Pichia norvegensis): 0.5 µg/mL (≈ 0.457 µM)
MIC50 (Aspergillus ustus): 0.12 µg/mL (≈ 0.11 µM)
MIC90 (Aspergillus ustus): 0.5 µg/mL (≈ 0.457 µM)
MIC50 (Clavispora lusitaniae): 0.5 µg/mL (≈ 0.457 µM)
MIC90 (Clavispora lusitaniae): 1 µg/mL (≈ 0.915 µM)
MIC50 (Mucor): > 16 µg/mL
MIC90 (Mucor): > 16 µg/mL
MIC50 [6]: 0.06 µg/mL (≈ 0.0549 µM)
MIC90 [6]: 0.5 µg/mL (≈ 0.457 µM)
MIC50 (Candida albicans): 0.06 µg/mL (≈ 0.0549 µM)
MIC90 (Candida albicans): 0.12 µg/mL (≈ 0.11 µM)
MIC50 (Scytalidium hyalinum): 0.25 µg/mL (≈ 0.229 µM)
MIC90 (Scytalidium hyalinum): 1 µg/mL (≈ 0.915 µM)
